Experimental data from ChEMBL document CHEMBL1649435, “The octadecyloxyethyl ester of (S)-9-[3-hydroxy-2-(phosphonomethoxy) propyl]adenine is a potent and selective inhibitor of hepatitis C virus replication in genotype 1A, 1B, and 2A replicons” (Antimicrob Agents Chemother, 2009).

How the values were obtained:
[1] = Cytotoxicity against human Huh7.5 cells administered for 3 days measured 24 hrs after last dose by neutral red dye uptake assay; assay type: cell-based, Huh-7
Hepatitis C virus [2] = test: Antiviral activity against HCV2A SGR-JFH-1 infected in human Huh7.5 cells assessed as decrease in intracellular viral RNA treated for 3 days measured 24 hrs after last dose by luciferase reporter gene-based […]; assay type: functional, organism-based, Hepacivirus hominis; details: genotype 2a SGR-JFH-1, Huh-7
Outline: (§1)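 Huh-7.5.1 human hepatoma cells stably carried the BM4-5 FEO (genotype 1B) or SGR-JFH-1 FEO (genotype 2A) replicon, selected with 500 μg/ml G-418. Cells were seeded at 10,000 per well and incubated with compound up to 100 μM (0.3% DMSO final) for 48 to 72 h. Luciferase light units gave dose-response EC50s. Each condition was run in triplicate, with 3 or 4 experimental replicates.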

Hepatitis C virus [3] = test: Antiviral activity against HCV1B BM4-5 infected in human Huh7.5 cells assessed as decrease in intracellular viral RNA treated for 3 days measured 24 hrs after last dose by luciferase reporter gene-based […]; assay type: functional, organism-based, Hepacivirus hominis; details: genotype 1b BM4-5, Huh-7; outline: as §1
[4] = Selectivity index, ratio of CC50 for human Huh7.5 cells to EC50 for HCV genotype 1B BM4-5 infected in human Huh7.5 cells; parameters: species or system Huh-7
Outline: (§2)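 SI is CC50 divided by EC50, both from the same BM4-5 FEO (1B) or SGR-JFH-1 FEO (2A) replicon Huh-7.5.1 cultures. Cells (10,000 per well) got compound up to 100 μM (0.3% DMSO final) for 48 to 72 h. EC50 came from the luciferase read-out, CC50 from a fluorescent viability/death assay. Each condition was run in triplicate.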

[5] = Selectivity index, ratio of CC50 for human Huh7.5 cells to EC50 for HCV genotype 2A SGR-JFH-1 infected in human Huh7.5 cells; parameters: species or system Huh-7; outline: as §2

Row | EC50 (Hepatitis C virus [2]) | EC50 (Hepatitis C virus [3]) | Compound | CC50 at 72 h [1] | Selectivity Index [4] | Selectivity Index [5]
1 | > 100 µM | > 100 µM | Nc1ncnc2c1ncn2C[C@@H](CO)OCP(=O)(O)O | > 100 µM | – | –
2 | 41 µM | 6.71 µM | CCCCCCCCCCCCCCCCOCCCOP(=O)(O)CO[C@@H](CO)Cn1cnc2c(N)ncnc21 | > 100 µM | >15 | >2
3 | > 100 µM | > 100 µM | Nc1ncnc2c1ncn2C[C@H](CO)OCP(=O)(O)O | > 100 µM | – | –
4 | 6.5 µM | 2.02 µM | CCCCCCCCCCCCCCCCOCCCOP(=O)(O)CO[C@H](CO)Cn1cnc2c(N)ncnc21 | 85.3 µM | 42 | 13

Row | Compound | EC50 (Hepatitis C virus [2]) | EC50 (Hepatitis C virus [3]) | CC50 at 72 h [1] | Selectivity Index [4] | Selectivity Index [5]
5 | CCCCCCCCCCCCCCCCCCOCCOP(=O)(O)CO[C@@H](CO)Cn1cnc2c(N)ncnc21 | 26.7 µM | 7 µM | > 100 µM | >14 | >4
6 | CCCCCCCCCCCCCCCCCCOCCOP(=O)(O)CO[C@H](CO)Cn1cnc2c(N)ncnc21 | 0.69 µM | 1.31 µM | 35.6 µM | 27 | 52
